Bioassay records from PubChem BioAssay.
NPY-Y1 PAM-ag: human NPY-Y1 potentiation or agonism, primary screen; AID 1304; activation, % at 3.6 µM; 220,000 tested, 0.37% active; P25929; NPY-Y1 expressing cells, potentiator/agonist activation; in the data active = activation above about 33%, passing the limit was not always enough;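 also: cells stimulated with NPY at EC10 then isoproterenol at EC100; 0% = low agonist plus stimulus and 100% = saturating agonist plus stimulus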
Target sequence (P25929 whole entry, looked up): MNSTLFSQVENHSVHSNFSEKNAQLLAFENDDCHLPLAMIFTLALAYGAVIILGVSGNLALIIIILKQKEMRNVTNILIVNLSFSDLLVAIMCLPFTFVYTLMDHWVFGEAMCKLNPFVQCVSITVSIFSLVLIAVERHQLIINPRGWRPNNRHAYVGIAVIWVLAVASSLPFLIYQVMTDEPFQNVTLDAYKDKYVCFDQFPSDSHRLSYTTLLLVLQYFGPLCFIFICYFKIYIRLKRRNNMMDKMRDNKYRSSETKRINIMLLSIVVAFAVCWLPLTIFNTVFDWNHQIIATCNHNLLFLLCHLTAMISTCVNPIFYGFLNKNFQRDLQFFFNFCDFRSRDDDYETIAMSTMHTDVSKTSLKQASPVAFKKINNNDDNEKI
S1P4 antagonist: blocks the human S1P4 receptor; O95977; 220,000 tested, 0.26% active; AID 1510; inhibition, % at 4.98 µM; S1P4-expressing cells, antagonist mode, reporter read-out; in the data active = inhibition above about 29%;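 also: 0% = wells stimulated with agonist and 100% = vehicle wells without agonist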
NPY-Y2 PAM-ag: human NPY-Y2 potentiation or agonism, primary screen. P49146. cells expressing NPY-Y2, potentiator/agonist read-out. activation, % at 3.6 µM. 220,000 tested, 0.45% active; in the data active = activation above about 27%;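 also: cells stimulated with NPY near EC25 plus isoproterenol at EC100; 0% = vehicle plus submaximal agonist and 100% = vehicle plus saturating agonist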
NPY-Y2 antag: blocks the human neuropeptide Y Y2 receptor. 140,000 tested, 0.99% active. AID 793. inhibition, % at 2.7 µM. NPY-Y2 expressing cells, antagonist mode; in the data active = inhibition above about 17%;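 also: 0% = vehicle with agonist challenge and 100% = reference antagonist with challenge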
NPY Y1 blocker: antagonists of human neuropeptide Y receptor Y1 | P25929 | HEK293-CNG Y1 cells, membrane potential fluorescence; NPY at EC95, then isoproterenol | inhibition, % at 3.6 µM | 200,000 tested, 1% active | AID 1040;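 active = inhibition above the campaign mean inhibition of all tested compounds plus 3 SD, cut at about 20% in these data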;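 also: 0% = DMSO wells given NPY plus isoproterenol and 100% = isoproterenol alone without NPY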
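Test system – HEK293 Y1/CNG channel cell line · Also added – NPY agonist 25 nM, then isoproterenol 1 µM plus Ro 20-1724 25 µM · Compound dosing – one concentration, 3.6 µM, in 0.4% DMSO · Schedule – compound incubation 1 h at room temperature, readout 45 min post-stimulation · Technique – fluorescence, membrane potential probe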
S1P4 agonist: agonists of human S1P4 receptor. O95977. 220,000 tested, 0.35% active. S1P4-expressing cell line, agonist reporter assay. activation, % at 4.98 µM; in the data active = activation above about 11%;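 also: 0% = DMSO vehicle and 100% = reference agonist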
NPY-Y2 pot conf: human NPY-Y2 potentiation or agonism, confirmation; shares compounds with NPY-Y2 PAM-ag; cell-based NPY-Y2 potentiator/agonist assay; activation, % at 3.6 µM; 450 tested, 20% active; AID 1539; in the data active = activation above about 33%
NPY-Y1 potentiator: NPY-Y1 potentiation or agonism as NPY-Y2 counter-screen; shares compounds with NPY-Y2 PAM-ag; Y1 HEK293-CNG cells, membrane potential fluorescence; activation, % at 3.6 µM; 450 tested, 20% active; in the data active = activation above about 45%;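 also: cells stimulated with submaximal NPY then isoproterenol with phosphodiesterase inhibitor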
NPY-Y1 agonist 2: counter-screen for NPY-Y2 potentiators: agonists of human NPY-Y1 | 450 tested, 37% active | AID 1702 | activation, % at 3.6 µM | HEK293 Y1-CNGC, membrane potential fluorescence, agonism | shares compounds with NPY-Y2 PAM-ag;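 active = activation above the mean of DMSO-only control wells plus 3 SD, cut at about 18% in these data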;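 also: cells stimulated with 1 µM isoproterenol plus the PDE inhibitor Ro 20-1724; 0% = isoproterenol with DMSO and no NPY and 100% = 40 nM NPY; Y1 agonists lower the membrane potential dye signal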
CNGC inhibitor: blocks CNG channel activity, counter-screen for NPY-Y2 potentiators. inhibition, % at 3.6 µM. 450 tested, 32% active. AID 1703. shares compounds with NPY-Y2 PAM-ag. HEK293-CNG parental, isoproterenol cAMP, membrane potential fluorescence;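 active = inhibition above the control-well mean plus 3 SD of those wells, cut at about 22% in these data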;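 also: 0% = DMSO with isoproterenol and 100% = DMSO without isoproterenol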
Y2 agonist ctr: counter-screen for NPY-Y2 potentiators: agonists of human NPY-Y2 | HEK293 Y2/CNGC cells, membrane potential fluorescence, agonist mode | shares compounds with NPY-Y2 PAM-ag | AID 1710 | 450 tested, 56% active | activation, % at 3.6 µM;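 active = activation above the mean of solvent-only control wells plus 3 SD, cut at about 10% in these data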;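 also: cells stimulated by isoproterenol with no NPY added so direct agonism is tested; 0% = DMSO with isoproterenol alone and 100% = NPY at EC100 plus isoproterenol; agonism lowers probe fluorescence through less cAMP and CNG channel opening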
The depositor's hits bear a star; / = not tested or not shown. Sampled rows, rich in hits. Any-hit rate of the full collection: about 2.4%.

SMILES	NPY-Y1 PAM-ag	S1P4 antagonist	NPY-Y2 PAM-ag	NPY-Y2 antag	NPY Y1 blocker	S1P4 agonist	NPY-Y2 pot conf	NPY-Y1 potentiator	NPY-Y1 agonist 2	CNGC inhibitor	Y2 agonist ctr
O=C(NC1CCCCC1)C(c1ccc(O)cc1)N(CC1CCCO1)C(=O)C1COc2ccccc2O1 (configuration not stated)	-21	-5	-8	9	14	0	/	/	/	/	/
O=C(NC1CCCCC1)C(c1ccc(F)cc1)N(Cc1ccco1)C(=O)CN1C(=O)c2ccccc2S1(=O)=O (configuration not stated)	-9	8	-10	2	9	0	/	/	/	/	/
Cc1nn(C)c(C)c1CNC(=O)c1nn2c(c1Cl)NC(c1cccs1)CC2C(F)(F)F (configuration not stated)	1	-12	29*	16	-7	2	6	0	11	2	-3
Nc1c(-c2cccc(Cl)c2)cnn1-c1cccc(C(F)(F)F)c1	36	-14	42*	1	2	1	61*	68*	61*	47*	74*
CC(=O)Nc1ccc(-c2cc3ccccc3o2)cc1	-6	-2	29*	1	2	2	17	17	13	12	13*
Clc1ccc2[nH]c3c(c2c1)CCc1cn[nH]c1-3	41	9	46*	-4	-13	3	34*	45*	34*	35*	25*
COCCOC(=O)C(CC(=O)O)NCc1ccco1 (configuration not stated)	15	1	48*	/	/	-1	0	-3	2	12	15*
CCC(C)c1ccc2oc(-c3ccc(NC(=O)c4ncn[nH]4)cc3)nc2c1 (configuration not stated)	-4	-6	35*	4	-1	5	10	25	10	5	8
O=C(O)C1CCCN1c1nc(C(F)(F)F)nc2ccccc12 (configuration not stated)	6	-1	75*	/	4	0	-3	-11	-14	-12	4
Cc1cccc(Cl)c1NC(=O)N1CCCN(c2nc3ccc(Cl)cc3s2)CC1	18	3	45*	/	/	3	6	-29	-7	-5	9
CCOC(=O)c1ccc(NC(=O)N2CCN(Cc3ccccc3)CC2)cc1	22	-5	2	/	-7	3	/	/	/	/	/
Cc1ncccc1C(=O)N1CCCC(C(=O)c2ccc3c4c(cccc24)CC3)C1 (configuration not stated)	-9	2	72*	/	0	-2	1	2	-7	7	8
O=C(Nc1ccc(F)cc1)NC1CCCCC1	-11	-3	99*	1	2	1	-5	-3	-6	-8	-11
O=S(=O)(c1ccccc1)N1CCC(O)(CSc2ccc(Cl)cc2)CC1	-14	-13	34*	3	9	1	-13	-56	12	-16	5
COc1ccc(C2C(C(=O)Nc3cccc(OC)c3)c3ccccc3C(=O)N2C)cc1 (configuration not stated)	11	6	2	/	3	-2	/	/	/	/	/
CC1SCC(=O)N(CC(=O)Nc2ccc3c(c2)OCCO3)C1=O (configuration not stated)	-11	-13	-5	/	-4	1	/	/	/	/	/
COc1ccccc1S(=O)(=O)CC(O)COc1ccc(F)cc1Cl (configuration not stated)	-9	-17	5	/	3	1	/	/	/	/	/
C=CCSc1nnc(CNC(=O)c2ccc(Cl)cc2)n1CC	-26	0	-22	/	-2	0	/	/	/	/	/
CCN1CC(CNCc2cn(-c3ccc(OC)cc3)nc2-c2ccccc2Cl)CC1=O (configuration not stated)	-7	-1	1	/	3	0	/	/	/	/	/
Cc1ccc(C(=O)n2nc(-n3cccc3)c3c(C)cc(C)nc32)cc1	29	-20	57*	/	-5	1	17	29	24*	3	18*
CC(C)CCNC(=S)NC1CCCC1	7	-7	0	0	-3	2	/	/	/	/	/
Cc1c(C(C)C)c(=O)n(-c2ccc(S(=O)(=O)NCc3ccccc3)cc2)n1C	-23	12	35*	/	-1	0	2	-40	-28	-9	1
C=CCc1ccccc1OCC(O)CN1CCN(c2ccc(C)cc2)CC1 (configuration not stated)	45	-10	44*	7	-5	5	28	31	55*	0	47*
Cc1cc([N+](=O)[O-])nn1CC(=O)N/N=C/c1ccc(O)cc1O	-20	-132	-11	/	/	1	/	/	/	/	/
Cc1cc(C(=O)NNC(=O)Nc2ccc(Cl)cc2)no1	-18	12	97*	/	/	-2	-8	-5	-13	-2	-5
SMILES	NPY-Y1 PAM-ag	S1P4 antagonist	NPY-Y2 PAM-ag	NPY-Y2 antag	NPY Y1 blocker	S1P4 agonist	NPY-Y2 pot conf	NPY-Y1 potentiator	NPY-Y1 agonist 2	CNGC inhibitor	Y2 agonist ctr
CCC(=O)N1CCc2cc(S(=O)(=O)N(CC)c3cccc(C)c3)ccc21	13	-5	-6	5	2	-2	/	/	/	/	/
COc1ccc(NC(=O)CN(C)C2CCCCC2)cc1Cl	17	12	7	/	/	1	/	/	/	/	/
Cc1ccc(S(=O)(=O)N(C)CC(=O)OCC(=O)N2CCCC2=O)cc1	4	3	50*	/	4	0	-4	1	-8	-3	-2
CCOc1ccc(S(=O)(=O)NCCC(=O)OCC(=O)Nc2cc(C)on2)cc1	-5	9	-22	/	/	-2	/	/	/	/	/
O=C(Oc1ccc(Br)cc1C(=S)N1CCCC1)c1ccccc1Cl	-25	-10	-7	10	5	1	/	/	/	/	/
COc1ccc(/C=C2\CCC/C(=C\C=N\N(C)C)C2=O)cc1	-2	27	-1	/	4	1	/	/	/	/	/
c1ccc(-c2nc(-c3cccs3)[nH]c2-c2ccccc2)cc1	37	-40	41*	-2	-9	1	28	46*	27*	26*	28*
C/C(=N\NC(=O)CCn1nnc2ccccc21)c1ccco1	-2	2	-20	/	/	0	/	/	/	/	/
O=C(/C(N=Nc1cccc([N+](=O)[O-])c1)=C(/O)c1ccc(Br)cc1)C(F)(F)F	28	4	41*	/	/	2	31	11	15	15	20*
COc1ccc(-c2cc(C(F)(F)F)n3ncc(C(=O)O)c3n2)cc1OC	-7	0	21	4	-3	1	/	/	/	/	/
O=C1COc2ccc(N3C(=O)C=CC3=O)cc2N1	-11	-8	9	/	1	1	/	/	/	/	/
